Data on one compound can be found in ChEMBL document CHEMBL1221207, “Expanding the promiscuity of a natural-product glycosyltransferase by directed evolution” (Nat Chem Biol, 2007).

Where a chain is given by its changes, count along the chain named.

In experiment [1] the test system is T1, Oleandomycin glycosyltransferase (Streptomyces antibioticus), Q53685 [P67T,S132F,A242V].
T1 sequence (whole entry): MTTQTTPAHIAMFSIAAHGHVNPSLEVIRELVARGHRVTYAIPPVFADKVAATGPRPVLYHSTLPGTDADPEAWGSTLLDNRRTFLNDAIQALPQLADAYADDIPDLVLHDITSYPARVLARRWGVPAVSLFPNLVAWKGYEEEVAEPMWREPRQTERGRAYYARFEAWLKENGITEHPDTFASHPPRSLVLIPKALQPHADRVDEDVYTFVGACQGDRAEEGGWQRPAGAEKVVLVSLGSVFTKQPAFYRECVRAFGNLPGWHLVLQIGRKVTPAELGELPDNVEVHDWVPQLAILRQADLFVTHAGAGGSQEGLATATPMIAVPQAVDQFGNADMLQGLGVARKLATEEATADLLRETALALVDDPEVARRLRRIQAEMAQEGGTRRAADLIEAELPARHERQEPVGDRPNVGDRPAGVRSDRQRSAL
The experiment in a line: Activity of Streptomyces antibioticus OleD P67T/S132F/A242V mutant assessed as conversion rate of compound to produce glucoside 3 using NDP sugar donor UDP-6-thio-glucose after 3 hrs by HPLC. The essentials:
(§1)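 End-point donor-specificity assay with purified OleD enzyme. Percentage conversion was read after 3 h. Quenched reactions were run by reverse-phase C18 HPLC with a 10–90% CH3CN gradient in 0.1% formic acid/H2O over 20 min at 1 ml min–1, with detection at 254 nm. Products were identified by LC-MS, by comparison to standards where available, and by fluorescence.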

The test system is the same in experiment [2]. The experiment in a line: Activity of Streptomyces antibioticus OleD P67T/S132F/A242V mutant assessed as conversion rate of compound to produce glucoside 3 using NDP sugar UDP-xylose after 3 hrs by HPLC. The essentials:
as §1

Experiment [3] has as its target T2, Oleandomycin glycosyltransferase (Streptomyces antibioticus) (UniProt Q53685).
T2 sequence (whole entry): T1 sequence (whole entry) with T67P, F132S, V242A
The experiment in a line: Activity at Streptomyces antibioticus wild-type OleD assessed as as rate of glucoside formation measured as nanomoles of product formed per minute per mg of enzyme.

In experiment [4] the target is T2, Oleandomycin glycosyltransferase (Streptomyces antibioticus). As to the kind of experiment: Activity of Streptomyces antibioticus wild-type OleD assessed as conversion rate of compound to produce glucoside 3 using NDP sugar donor UDP-6-thio-glucose after 3 hrs by HPLC. The gist of the method:
as §1

Experiment [5] deals with T1, Oleandomycin glycosyltransferase (Streptomyces antibioticus), Q53685 [P67T,S132F,A242V]. As to the kind of experiment: Activity of Streptomyces antibioticus OleD P67T/S132F/A242V mutant assessed as conversion rate of compound to produce glucoside 3 using NDP sugar UDP-glucose after 3 hrs by HPLC. The gist of the method: as §1
In experiment [6] the test system is T3, Oleandomycin glycosyltransferase (Streptomyces antibioticus), Q53685 [A242V].
T3 sequence (whole entry): T1 sequence (whole entry) with T67P, F132S
The experiment in a line: Activity of Streptomyces antibioticus OleD A242V mutant assessed as conversion rate of compound to produce glucoside 3 using NDP sugar donor UDP-glucose after 3 hrs by HPLC. The gist of the method:
as §1

Experiment [7] shares this test system. As to the kind of experiment: Activity of Streptomyces antibioticus OleD A242V mutant assessed as conversion rate of compound to produce glucoside 3 using NDP sugar donor UDP-6-azido-glucose after 3 hrs by HPLC. The essentials:
as §1

The test system of experiment [8] is T4, Oleandomycin glycosyltransferase (Streptomyces antibioticus), Q53685 [P67T].
T4 sequence (whole entry): T1 sequence (whole entry) with F132S, V242A
As to the kind of experiment: Activity of Streptomyces antibioticus OleD P67T mutant assessed as conversion rate of compound to produce glucoside 3 using NDP sugar donor UDP-6-azido-glucose after 3 hrs by HPLC. The essentials:
as §1

Experiment [9] concerns T3, Oleandomycin glycosyltransferase (Streptomyces antibioticus), Q53685 [A242V]. The experiment in a line: Activity of Streptomyces antibioticus OleD A242V mutant assessed as conversion rate of compound to produce glucoside 3 using NDP sugar donor UDP-6-deoxy-glucose after 3 hrs by HPLC. The gist of the method: as §1

For the compound `Cc1cc(=O)oc2cc(O)ccc12`, the Activity in [1] came out at 47%; in experiment [2], 31%; in experiment [3], 2.5 nmol/min; in experiment [4] it was 1%; in [5], 96.4%; in experiment [6], 38%. The Activity in experiment [7] was 2%; in experiment [8] it was 2%; in experiment [9] it was 6%.
